In ChEMBL document CHEMBL3526048, “In vitro metabolism of rivoglitazone, a novel peroxisome proliferator-activated receptor γ agonist, in rat, monkey, and human liver microsomes and freshly isolated hepatocytes” (Drug Metab Dispos, 2011):

Experiments:
[1] = Drug metabolism in human hepatocytes assessed as formation of 5-hydroxy-5-(4-((6-methoxy-1-methyl-1H-benzo[d]imidazol-2-yl)methoxy)benzyl)thiazolidine-2,4-dione at 30 uM after 3 hrs by radio-HPLC/LC-MS/MS analysis in presence of NADPH-generating system and NADPH-generating system/SAM; assay type: ADME, cell-based, Hepatocyte
[2] = Drug metabolism in cynomolgus monkey liver microsomes assessed as formation of 3-(4-((6-methoxy-1-methyl-1H-benzo[d]imidazol-2-yl)methoxy)phenyl)-2-(methylsulfinyl)propanamide at 20 uM after 2 hrs by radio-HPLC/LC-MS/MS analysis in presence of NADPH-generating system/SAM; assay type: ADME, Macaca fascicularis
Cytochrome P450 2C8 = target: T1, Cytochrome P450 2C8 (Homo sapiens, UniProt P10632); assay: (§1) Activity of human CYP2C8 expressed in microsomes isolated from baculovirus infected insect cell assessed as enzyme-mediated 3-(4-((6-methoxy-1-methyl-1H-benzo[d]imidazol-2-yl)methoxy)phenyl)-2-(methylthio)propanoic acid formation at 20 uM after 2 hrs by radio-HPLC/LC-MS/MS analysis in presence of NADPH-generating system/SAM and UDPGA/SAM; assay type: ADME
T1 sequence (P10632 whole entry): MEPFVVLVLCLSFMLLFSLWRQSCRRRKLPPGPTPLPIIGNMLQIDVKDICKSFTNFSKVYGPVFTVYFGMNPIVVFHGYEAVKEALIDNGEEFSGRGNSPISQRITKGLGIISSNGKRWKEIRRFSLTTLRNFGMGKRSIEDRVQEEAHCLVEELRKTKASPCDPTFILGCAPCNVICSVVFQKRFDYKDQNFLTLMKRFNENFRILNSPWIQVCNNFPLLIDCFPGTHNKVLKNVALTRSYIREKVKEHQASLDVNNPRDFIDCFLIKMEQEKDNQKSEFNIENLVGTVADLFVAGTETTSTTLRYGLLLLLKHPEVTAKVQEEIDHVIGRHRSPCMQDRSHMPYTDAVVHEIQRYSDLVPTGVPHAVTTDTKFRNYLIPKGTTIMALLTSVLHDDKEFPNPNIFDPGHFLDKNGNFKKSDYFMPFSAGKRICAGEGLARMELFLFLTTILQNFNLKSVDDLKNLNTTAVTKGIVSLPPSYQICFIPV

Cytochrome P450 2C9 = Cytochrome P450 2C9 (Homo sapiens, UniProt P11712); assay: Activity of human CYP2C9 expressed in microsomes isolated from baculovirus infected insect cell assessed as enzyme-mediated 2-((4-((2,4-dioxothiazolidin-5-yl)methyl)phenoxy)methyl)-1-methyl-1H-benzo[d]imidazol-6-yl hydrogen sulfate formation at 20 uM after 2 hrs by radio-HPLC/LC-MS/MS analysis; assay type: ADME
Summary of the method: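 Baculovirus-insect-cell microsomes expressing the human CYP (1 mg/ml protein) were incubated with [14C]rivoglitazone (20 μM) in 50 mM potassium phosphate (pH 7.4) or 100 mM Tris-HCl (pH 7.5) with an NADPH-generating system (2 mM NADP+, 20 mM glucose 6-phosphate, 2 units/ml G6PDH, 10 mM MgCl2) for 2 h at 37°C. Insect-cell control supersomes served as the control. Reactions were stopped with acetonitrile, and the concentrated supernatants were analysed by radio-HPLC, LC-MS and LC-MS/MS.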

[3] = target: T2, UDP-glucuronosyltransferase 1A3 (Homo sapiens, UniProt P35503); assay: Activity of human UGT1A3 expressed in microsomes isolated from baculovirus infected insect cell assessed as enzyme-mediated (2S,3S,4S,5R,6R)-6-((1-carboxy-2-(4-((6-methoxy-1-methyl-1H-benzo[d]imidazol-2-yl)methoxy)phenyl)ethylthio)carbonylamino)-3,4,5-trihydroxytetrahydro-2H-pyran-2-carboxylic acid formation at 20 uM after 4 hrs by radio-HPLC/LC-MS/MS analysis in presence of NADPH-generating system/SAM; assay type: ADME
T2 sequence (P35503 whole entry): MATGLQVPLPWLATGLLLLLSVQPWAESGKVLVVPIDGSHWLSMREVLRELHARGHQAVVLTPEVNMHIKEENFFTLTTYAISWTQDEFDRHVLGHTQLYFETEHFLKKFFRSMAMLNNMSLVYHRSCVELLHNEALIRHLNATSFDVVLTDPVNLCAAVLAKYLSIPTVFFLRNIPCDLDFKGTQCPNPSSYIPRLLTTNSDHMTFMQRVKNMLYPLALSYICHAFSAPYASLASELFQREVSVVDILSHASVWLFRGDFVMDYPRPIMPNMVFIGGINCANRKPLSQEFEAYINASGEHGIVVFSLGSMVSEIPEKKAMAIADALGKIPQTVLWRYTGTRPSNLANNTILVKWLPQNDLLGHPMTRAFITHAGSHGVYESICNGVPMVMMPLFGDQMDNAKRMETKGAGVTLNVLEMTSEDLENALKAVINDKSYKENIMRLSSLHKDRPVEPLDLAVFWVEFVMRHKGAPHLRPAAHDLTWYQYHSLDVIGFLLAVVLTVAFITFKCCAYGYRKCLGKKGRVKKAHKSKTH

Cytochrome P450 3A5 = Cytochrome P450 3A5 (Homo sapiens, UniProt P20815); assay: as §1, with “CYP3A5” for “CYP2C8”; assay type: ADME
Summary of the method: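 cDNA-expressed human CYP3A5 in baculovirus-insect-cell microsomes (1 mg/ml protein) was incubated with [¹⁴C]rivoglitazone (20 μM) in 50 mM potassium phosphate (pH 7.4) or 100 mM Tris-HCl (pH 7.5). NADPH-generating system: 2 mM NADP⁺, 20 mM glucose 6-phosphate, 2 units/ml G6PDH, 10 mM MgCl₂. Incubation ran 2 h at 37°C with shaking; insect-cell control supersomes served as control. Acetonitrile stop, supernatant concentrated, then radio-HPLC, LC-MS and LC-MS/MS.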

[4] = target: T3, UDP-glucuronosyltransferase 2B7 (Homo sapiens, UniProt P16662); assay: Activity of human UGT2B7 expressed in microsomes isolated from baculovirus infected insect cell assessed as enzyme-mediated 2-hydroxy-3-(4-((6-methoxy-1-methyl-1H-benzo[d]imidazol-2-yl)methoxy)phenyl)propanamide formation at 20 uM after 4 hrs by radio-HPLC/LC-MS/MS analysis in presence of NADPH-generating system and NADPH-generating system/SAM in presence of UDPGA and UDPGA/SAM; assay type: ADME
T3 sequence (P16662 whole entry): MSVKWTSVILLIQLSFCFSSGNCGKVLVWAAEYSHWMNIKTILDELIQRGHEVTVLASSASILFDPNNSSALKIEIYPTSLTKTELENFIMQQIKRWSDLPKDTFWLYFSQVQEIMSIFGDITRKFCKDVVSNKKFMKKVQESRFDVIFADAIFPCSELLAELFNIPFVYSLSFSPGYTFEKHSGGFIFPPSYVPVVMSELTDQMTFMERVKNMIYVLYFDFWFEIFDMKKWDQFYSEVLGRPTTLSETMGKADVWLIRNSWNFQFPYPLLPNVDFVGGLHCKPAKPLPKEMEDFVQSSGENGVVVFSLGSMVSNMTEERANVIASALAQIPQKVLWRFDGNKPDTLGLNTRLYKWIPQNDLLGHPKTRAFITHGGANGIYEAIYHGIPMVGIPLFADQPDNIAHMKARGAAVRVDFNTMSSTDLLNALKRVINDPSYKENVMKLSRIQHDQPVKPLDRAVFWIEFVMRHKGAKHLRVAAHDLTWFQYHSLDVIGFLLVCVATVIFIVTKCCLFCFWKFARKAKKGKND

Sequence of Cytochrome P450 2C9 (P11712 whole entry): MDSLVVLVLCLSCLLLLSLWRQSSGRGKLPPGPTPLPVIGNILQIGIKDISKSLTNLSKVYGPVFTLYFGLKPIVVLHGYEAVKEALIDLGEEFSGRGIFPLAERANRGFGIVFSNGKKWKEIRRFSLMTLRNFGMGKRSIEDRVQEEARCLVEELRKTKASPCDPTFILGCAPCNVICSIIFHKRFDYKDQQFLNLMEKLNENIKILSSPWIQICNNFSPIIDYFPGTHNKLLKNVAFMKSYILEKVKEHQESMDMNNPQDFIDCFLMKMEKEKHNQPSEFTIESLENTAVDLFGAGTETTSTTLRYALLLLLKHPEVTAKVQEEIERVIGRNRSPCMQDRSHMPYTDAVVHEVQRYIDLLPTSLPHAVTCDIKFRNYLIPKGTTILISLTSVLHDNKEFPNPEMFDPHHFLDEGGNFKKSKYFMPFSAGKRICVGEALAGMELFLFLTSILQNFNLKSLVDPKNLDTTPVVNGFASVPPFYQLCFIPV
Sequence of Cytochrome P450 3A5 (P20815 whole entry): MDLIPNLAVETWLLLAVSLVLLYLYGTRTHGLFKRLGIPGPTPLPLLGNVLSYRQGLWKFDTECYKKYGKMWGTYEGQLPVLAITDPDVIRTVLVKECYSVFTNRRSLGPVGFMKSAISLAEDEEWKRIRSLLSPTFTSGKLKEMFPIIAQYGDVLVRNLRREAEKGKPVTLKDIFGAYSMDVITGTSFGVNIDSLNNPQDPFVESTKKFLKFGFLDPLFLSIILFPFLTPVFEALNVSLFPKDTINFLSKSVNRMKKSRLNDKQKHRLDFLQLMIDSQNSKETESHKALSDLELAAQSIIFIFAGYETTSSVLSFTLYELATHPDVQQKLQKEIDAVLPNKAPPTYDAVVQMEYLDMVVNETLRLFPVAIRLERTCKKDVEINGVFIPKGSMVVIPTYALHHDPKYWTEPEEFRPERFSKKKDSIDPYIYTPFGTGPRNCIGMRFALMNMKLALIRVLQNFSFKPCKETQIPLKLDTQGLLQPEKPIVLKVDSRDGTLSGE

Drug metabolism [1]: metabolite_detected
Drug metabolism [2]: metabolite_detected
Drug metabolism (Cytochrome P450 2C8): metabolite_not_detected
Drug metabolism (Cytochrome P450 2C9): metabolite_not_detected
Drug metabolism [3]: metabolite_detected
Drug metabolism (Cytochrome P450 3A5): metabolite_not_detected
Drug metabolism [4]: metabolite_not_detected
SMILES: COc1ccc2nc(COc3ccc(C[14CH]4SC(=O)NC4=O)cc3)n(C)c2c1.Cl (racemic)
